Experimental data published in ChEMBL document CHEMBL6177914, “Human microbiome derived synthetic antimicrobial peptides with activity against Gram-negative, Gram-positive, and antibiotic resistant bacteria” (RSC Med Chem, 2025).
≈ marks a conversion by molar mass, not a printed value. Calls of active or inactive are those of the source. The rule behind the calls is not given here. Peptide text beside a SMILES is read from it.

Experiments:
Listeria monocytogenes [1] = experiment: Antibacterial activity against Listeria monocytogenes ATCC 15313 assessed as inhibition of bacterial growth incubated for 24 hrs by absorbance based microplate reader analysis; type: functional; details: read-out: MIC100
In short: (§1)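 Broth microdilution. A single colony was grown 24 h in its recommended broth, then diluted 1:10 000 in the same medium. Peptide serial dilutions were added from DMSO stock at 4 µL per 196 µL inoculated medium. Plates were incubated aerobically or anaerobically as each pathogen requires, at 37 °C for 24 h, and OD600 was read. Duplicate wells; assay repeated five times independently.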

Escherichia coli [2] = experiment: Antibacterial activity against Escherichia coli ATCC 33694 assessed as inhibition of bacterial growth incubated for 24 hrs by absorbance based microplate reader analysis; type: functional; details: read-out: MIC100
In short: (§2)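 Broth microdilution. An overnight single-colony culture in recommended broth was diluted 1:10 000, and peptide serial dilutions in DMSO were added (4 µL into 196 µL). Plates incubated 24 h at 37 °C, aerobic or anaerobic as required, then OD600 read. Inhibition was calculated against pathogen-only and blank wells.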

Pseudomonas aeruginosa [3] = experiment: Antibacterial activity against Pseudomonas aeruginosa BAA 1744 assessed as inhibition of bacterial growth incubated for 24 hrs by absorbance based microplate reader analysis; type: functional; in short: as §2
Salmonella enterica [4] = experiment: Antibacterial activity against Salmonella enterica ATCC 13314 assessed as inhibition of bacterial growth incubated for 24 hrs by absorbance based microplate reader analysis; type: functional; in short: as §2
Staphylococcus aureus [5] = experiment: Bactericidal activity against Staphylococcus aureus ATCC 25923 assessed as inhibition of bacterial growth at MIC concentration incubated for 48 hrs by broth microdilution assay; type: functional, organism-based
In short: (§3)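 From broth-microdilution wells showing no growth, 10 µL was spotted onto agar and incubated 48 h at 37 °C. Plates were inspected for colonies. Fidaxomicin at 1 µM served as control.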

Clostridioides difficile [6] = experiment: Bactericidal activity against Clostridium difficile ATCC 43602 assessed as inhibition of bacterial growth at MIC concentration incubated for 48 hrs by broth microdilution assay; type: functional, organism-based; in short: as §3
Listeria monocytogenes [7] = experiment: Bactericidal activity against Listeria monocytogenes ATCC 15313 assessed as inhibition of bacterial growth at MIC concentration incubated for 48 hrs by broth microdilution assay; type: functional, organism-based; in short: as §3
Staphylococcus aureus [8] = experiment: Bactericidal activity against methicillin resistant Staphylococcus aureus BAA 2313 assessed as inhibition of bacterial growth at MIC concentration incubated for 48 hrs by broth microdilution assay; type: functional, organism-based
In short: (§4)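 Plates were incubated 48 h at 37 °C and examined for colonies. A fidaxomicin-treated culture at 1 µM served as the control.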

Enterococcus faecium [9] = experiment: Bactericidal activity against vancomycin resistant Enterococcus faecium BAA 2317 assessed as inhibition of bacterial growth at MIC concentration incubated for 48 hrs by broth microdilution assay; type: functional, organism-based; in short: as §4
Escherichia coli [10] = experiment: Bactericidal activity against Escherichia coli ATCC 33694 assessed as inhibition of bacterial growth at MIC concentration incubated for 48 hrs by broth microdilution assay; type: functional, organism-based; in short: as §3
Pseudomonas aeruginosa [11] = experiment: Bactericidal activity against Pseudomonas aeruginosa BAA 1744 assessed as inhibition of bacterial growth at MIC concentration incubated for 48 hrs by broth microdilution assay; type: functional, organism-based; in short: as §3
Salmonella enterica [12] = experiment: Bactericidal activity against Salmonella enterica ATCC 13314 assessed as inhibition of bacterial growth at MIC concentration incubated for 48 hrs by broth microdilution assay; type: functional, organism-based; in short: as §3
Caco-2 [13] = experiment: Anti-inflammatory activity in human Caco-2 cells infected with Clostridium difficile ATCC 43602 assessed as reduction in IL-1beta level at MIC concentration by ELISA relative to control; type: functional; parameters: scale not given: the % may be the effect or the level left
In short: (§5)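 Caco-2 cells grown in DMEM + 10% FBS, 37 °C, 5% CO2, to 90% confluence, then seeded 30 000 cells/well and held 24 h. C. difficile was grown overnight anaerobically in meat broth, washed in PBS, and 1 µL of 0.5 OD600 culture added per 300 µL medium. […] Cytokine in supernatant measured by ELISA; three independent replicates.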

Staphylococcus aureus [14] = experiment: Antibacterial activity against Staphylococcus aureus ATCC 25923 assessed as reduction in bacterial growth at MIC concentration measured after 24 hrs by time-kill kinetic analysis; type: functional, organism-based
In short: (§6)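 Samples (5 µL) taken at 0, 1, 2, 4, 6, 12, 18 and 24 h, tenfold diluted in 0.85% NaCl, and plated on TSA overnight at 37 °C for CFU counts. Two independent duplicates.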

Staphylococcus aureus [15] = experiment: Antibacterial activity against Staphylococcus aureus ATCC 25923 assessed as reduction in colony forming units at MIC concentration measured after 2 hrs by time-kill kinetic analysis; type: functional; in short: as §6
Staphylococcus aureus [16] = experiment: Antibacterial activity against Staphylococcus aureus ATCC 25923 assessed as reduction in surviving bacteria at MIC concentration measured after 12 hrs by time-kill kinetic analysis; type: functional; in short: as §6
[17] = Retention time of compound by RP-HPLC analysis; type: physicochemical
In short: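 Analytical reversed-phase HPLC.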

Clostridioides difficile [18] = experiment: Antibacterial activity against Clostridium difficile ATCC 43602 assessed as inhibition of bacterial growth incubated for 24 hrs by absorbance based microplate reader analysis; type: functional; details: read-out: MIC100
Caco-2 [19] = experiment: Anti-inflammatory activity in human Caco-2 cells infected with Clostridium difficile ATCC 43602 assessed as reduction in IL-6 level at MIC concentration by ELISA relative to control; type: functional; parameters: scale not given: the % may be the effect or the level left; in short: as §5
Staphylococcus aureus [20] = experiment: Antibacterial activity against Staphylococcus aureus ATCC 25923 assessed as inhibition of bacterial growth incubated for 24 hrs by absorbance based microplate reader analysis; type: functional; details: read-out: MIC100; in short: as §1
Staphylococcus aureus [21] = experiment: Antibacterial activity against methicillin resistant Staphylococcus aureus BAA 2313 assessed as inhibition of bacterial growth incubated for 24 hrs by absorbance based microplate reader analysis; type: functional; in short: as §1
Enterococcus faecium [22] = experiment: Antibacterial activity against vancomycin resistant Enterococcus faecium BAA 2317 assessed as inhibition of bacterial growth incubated for 24 hrs by absorbance based microplate reader analysis; type: functional
In short: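 Broth microdilution. A single colony was grown 24 h in its recommended broth, then diluted 1:10 000 in the same medium. Peptide serial dilutions were added from DMSO stock at 4 µL per 196 µL inoculated medium. Plates were incubated aerobically or anaerobically as each pathogen requires, at 37 °C for 24 h, and OD600 was read. MIC was the lowest concentration giving 100% growth inhibition. Duplicate wells; assay repeated five times independently.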

Caco-2 [23] = experiment: Anti-inflammatory activity in human Caco-2 cells infected with Clostridium difficile ATCC 43602 assessed as reduction in TNFalpha level at MIC concentration by ELISA relative to control; type: functional; parameters: scale not given: the % may be the effect or the level left; in short: as §5
Staphylococcus aureus [24] = experiment: Induction of morphological changes in Staphylococcus aureus ATCC 25923 assessed as deformation of cells at MIC concentration by transmission electron microscopic analysis; type: functional, organism-based
In short: (§7)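 Cells were pelleted at 4 °C, washed in 0.1 M PBS pH 7.2, and fixed overnight (4% formaldehyde, 1.25% glutaraldehyde, ruthenium red). Post-fixed in 1% OsO4, dehydrated through ethanol, embedded in epoxy resin and imaged by TEM.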

Staphylococcus aureus [25] = experiment: Induction of morphological changes in Staphylococcus aureus ATCC 25923 assessed as disintegration of cells at MIC concentration by transmission electron microscopic analysis; type: functional, organism-based; in short: as §7
Staphylococcus aureus [26] = experiment: Induction of morphological changes in Staphylococcus aureus ATCC 25923 assessed as cell wall lysis at MIC concentration by transmission electron microscopic analysis; type: functional, organism-based; in short: as §7
Staphylococcus aureus [27] = experiment: Induction of morphological changes in Staphylococcus aureus ATCC 25923 assessed as fragmentation of intracellular content at MIC concentration by transmission electron microscopic analysis; type: functional, organism-based; in short: as §7
Staphylococcus aureus [28] = experiment: Induction of morphological changes in Staphylococcus aureus ATCC 25923 assessed as leakage of intracellular content at MIC concentration by transmission electron microscopic analysis; type: functional, organism-based; in short: as §7
Staphylococcus aureus [29] = experiment: Induction of morphological changes in Staphylococcus aureus ATCC 25923 assessed as detachment of pieces from cell wall at MIC concentration by transmission electron microscopic analysis; type: functional, organism-based; in short: as §7
Caco-2 [30] = experiment: Anti-inflammatory activity in human Caco-2 cells infected with Clostridium difficile ATCC 43602 assessed as reduction in IL-8 level at MIC concentration by ELISA relative to control; type: functional; parameters: scale not given: the % may be the effect or the level left; in short: as §5

Row | Molecule | MIC (Listeria monocytogenes [1]) [µM] | Activity (Pseudomonas aeruginosa [3]) | Activity (Salmonella enterica [4]) | Activity (Staphylococcus aureus [5]) | Activity (Clostridioides difficile [6]) | Activity (Listeria monocytogenes [7]) | Activity (Staphylococcus aureus [8]) | Activity (Enterococcus faecium [9]) | Activity (Escherichia coli [10]) | Activity (Pseudomonas aeruginosa [11]) | Activity (Salmonella enterica [12]) | Activity (Caco-2 [13]) [%] | Activity (Staphylococcus aureus [14]) | Activity (Staphylococcus aureus [15]) [log10CFU/ml] | Activity (Staphylococcus aureus [16]) [log10CFU/ml] | Retention_time [17] [min] | MIC (Clostridioides difficile [18]) [µM] | Activity (Caco-2 [23]) [%] | also measured
1 | CC[C@H](C)[C@H](NC(=O)CNC(=O)CNC(=O)[C@H](CO)NC(=O)[C@@H](NC(=O)[C@H](CCCCN)NC(=O)[C@H](CO)NC(=O)[C@H](CC(C)C)NC(=O)[C@H](CCC(=O)O)NC(=O)[C@@H](NC(=O)[C@H](CCC(=O)O)NC(=O)[C@H](CC(N)=O)NC(=O)[C@H](CC(C)C)NC(=O)[C@H](CCCCN)NC(=O)[C@H](CC(N)=O)NC(=O)[C@@H](N)CCSC)C(C)C)[C@@H](C)CC)C(=O)NCC(=O)N1CCC[C@H]1C(=O)N[C@@H](CC(C)C)C(=O)N[C@H](C(=O)N[C@H](C(=O)N1CCC[C@H]1C(=O)N[C@H](C(=O)N[C@@H](C)C(=O)N[C@@H](C)C(=O)N[C@H](C(=O)N[C@@H](CC(C)C)C(=O)NCC(=O)N[C@@H](Cc1ccccc1)C(=O)N[C@@H](CC(C)C)C(=O)N[C@@H](C)C(=O)N[C@H](C(=O)N[C@@H](CC(=O)O)C(=O)N[C@@H](C)C(=O)N[C@@H](Cc1c[nH]c2ccccc12)C(=O)N[C@@H](CC(N)=O)C(=O)N[C@@H](Cc1cnc[nH]1)C(=O)N[C@@H](C)C(=O)N[C@@H](CC(=O)O)C(=O)N[C@@H](CCC(=O)O)C(=O)N[C@@H](CC(C)C)C(=O)N[C@H](C(=O)N[C@@H](C)C(=O)NCC(=O)N[C@H](C(=O)N[C@@H](CCCCN)C(=O)N[C@@H](CCC(N)=O)C(=O)NCC(=O)N[C@@H](Cc1c[nH]c2ccccc12)C(=O)N[C@@H](CCC(=O)O)C(=O)N[C@@H](CCCNC(=N)N)C(=O)N[C@@H](CO)C(=O)O)C(C)C)C(C)C)[C@H](C)O)[C@@H](C)CC)C(C)C)[C@@H](C)CC)C(C)C | 1.2 (≈ 6.62 µg/mL) | inactive | inactive | Active | Active | Active | Active | Active | Active | Active | Active | 91 | Active | 2 | 5 |  |  |  | MIC (Escherichia coli [2]): 7.5 µM (≈ 41.4 µg/mL)
2 | CC[C@H](C)[C@@H]1NC(=O)CNC(=O)CNC(=O)[C@H](CO)NC(=O)[C@H]([C@@H](C)CC)NC(=O)[C@H](CCCCN)NC(=O)[C@H](CO)NC(=O)[C@H](CC(C)C)NC(=O)[C@H](C(C)C)NC(=O)[C@@H]2CCCN2C(=O)[C@H]([C@@H](C)CC)NC(=O)[C@H](C(C)C)NC(=O)[C@H](CC(C)C)NC(=O)[C@@H]2CCCN2C(=O)CNC1=O (cyclo(LSKISGGIGPLVIPV)) | 1.5 (≈ 2.15 µg/mL) |  | inactive | Active | Active | Active | Active | Active | Active | Active | Active |  |  |  |  | 18.35 | 0.9 (≈ 1.29 µg/mL) |  | Activity (Caco-2 [19]): 4%
3 | CC1(C)S[C@@H]2[C@H](NC(=O)[C@H](N)c3ccc(O)cc3)C(=O)N2[C@H]1C(=O)O [AMOXICILLIN] |  |  |  |  |  |  |  |  |  |  |  |  | Active | 4 | 5 |  |  |  | MIC (Staphylococcus aureus [20]): 5 µM (≈ 1.83 µg/mL); MIC (Staphylococcus aureus [21]; read-out: MIC100): 35 µM (≈ 12.8 µg/mL); MIC (Enterococcus faecium [22]; read-out: MIC100): 35 µM (≈ 12.8 µg/mL)
4 | H-AGVKQGWERS-NH2 |  | inactive | inactive | Active | Active | Active | Active | Active | Active | Active | Active | 18 |  |  |  | 6.41 |  | 0 | 
5 | H-LSKISGGIGPLVIPV-NH2 |  |  | inactive | Active | Active | Active | Active | Active | Active | Active | Active |  | Active | 2 | 5 | 14.51 | 0.9 | 10 | MIC (Pseudomonas aeruginosa [3]; read-out: MIC100): 9.3 µM; Activity (Staphylococcus aureus [24]): Active; Activity (Staphylococcus aureus [25]): Active; Activity (Staphylococcus aureus [26]): Active; Activity (Staphylococcus aureus [27]): Active; Activity (Staphylococcus aureus [28]): Active; Activity (Staphylococcus aureus [29]): Active
6 | H-SGGIGPLVIP-NH2 |  |  | inactive | Active | Active | Active | Active | Active | Active | Active | Active |  |  |  |  | 13.82 |  |  | Activity (Staphylococcus aureus [21]): inactive; Activity (Enterococcus faecium [22]): inactive; Activity (Caco-2 [30]): 6%
